Calls of active or inactive are those of the source. The rule behind the calls is not given here.
Assays:
[1] = Tmax in Beagle dog assessed as JBP485 level at 12 mg/kg equiv of JBP485 administered orally by UPLC-MS/MS analysis; type: ADME, organism-based, Canis lupus familiaris; settings: in vivo, po
Method in brief: (§1)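 Male beagle dogs, 2 years old, 8–10 kg, dosed orally at 12 mg/kg (prodrug calculated as JBP485) in aqueous solution. Jugular blood taken 0.167–8 h into heparin, centrifuged, plasma JBP485 by UPLC-MS/MS; n=6.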

[2] = Terminal half-life in Sprague-Dawley rat assessed as JBP485 level at 12 mg/kg equiv of JBP485 administered orally by UPLC-MS/MS analysis; type: ADME, organism-based; settings: in vivo, po
Method in brief: (§2)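 Fasted male SD rats (200–250 g), oral 12 mg/kg (prodrugs calculated as JBP485). Jugular blood 0.083–10 h, centrifuged, plasma JBP485 by UPLC-MS/MS; n=6.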

[3] = AUC (0 to t) in Sprague-Dawley rat assessed as JBP485 level at 12 mg/kg equiv of JBP485 administered orally by UPLC-MS/MS analysis; type: ADME, organism-based; settings: in vivo, po
Method in brief: (§3)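 Male SD rats, 200-250 g, fasted 12 h with water, n=6. Oral dose of 12 mg/kg as JBP485 equivalent; dose-effect arms at 12 and 100 mg/kg. JBP485 given iv at 6 mg/kg as the reference. Jugular blood taken at 0.083-10 h. Plasma JBP485 by UPLC-MS/MS. Absolute F = (AUCpo×Div)/(AUCiv×Dpo)×100%, using AUC0-t.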

[4] = Ratio of half-life in pH 7.2 phosphate buffer to half-life in Sprague-Dawley rat intestinal homogenates; type: ADME, tissue-based; settings: tissue homogenate
[5] = Terminal half life in Beagle dog assessed as JBP485 level at 12 mg/kg equiv of JBP485 administered orally by UPLC-MS/MS analysis; type: ADME, organism-based, Canis lupus familiaris; settings: in vivo, po; method in brief: as §1
[6] = Ratio of half-life in pH 7.2 phosphate buffer to half-life in Sprague-Dawley rat plasma; type: ADME
Rattus norvegicus [7] = test: (§4) Anti-hepatitis activity in ANIT-induced Sprague-Dawley rat model of liver injury assessed as reduction in liver necrosis at 3.125 to 25 mg/kg, po administered 30 mins prior to ANIT challenge and subsequent dosing at 8, 22, 32, and 46 hrs post ANIT challenge and measured 48 hrs post ANIT challenge by H and E staining-based assay; type: functional, organism-based
Method in brief: (§5)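 ANIT 50 mg/kg ip liver-injury model in male SD rats, 6 per group. Oral or ip treatment at 30 min before and 8, 22, 32 and 46 h after ANIT. Liver excised at 48 h, fixed in 4% formalin, stained with H&E, and examined microscopically for hepatocellular edema and necrosis.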

[8] = AUC (0 to t) in Beagle dog assessed as JBP485 level at 12 mg/kg equiv of JBP485 administered orally by UPLC-MS/MS analysis; type: ADME, organism-based, Canis lupus familiaris; settings: in vivo, po
Method in brief: (§6)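 Male beagle dogs, 2 years old, 8-10 kg, n=6. Single oral dose of 12 mg/kg (prodrug dosed as JBP485 equivalent) given in aqueous solution. Jugular venipuncture blood taken at 0.167-8 h into sodium heparin tubes. Plasma JBP485 measured by UPLC-MS/MS; AUC0-t and Cmax from the concentration-time profiles.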

[9] = Cmax in Beagle dog assessed as JBP485 level at 12 mg/kg equiv of JBP485 administered orally by UPLC-MS/MS analysis; type: ADME, organism-based, Canis lupus familiaris; design: dose 12 mg/kg, route oral; settings: in vivo, po; method in brief: as §6
[10] = Cmax in Sprague-Dawley rat at 12 mg/kg, po by UPLC-MS/MS analysis; type: ADME, organism-based; design: dose 12 mg/kg, route oral; settings: in vivo; method in brief: as §3
Rattus norvegicus [11] = test: as §4, with “in hepatocellular edema” for “in liver necrosis”, “at 6.25” for “at 3.125”, “to 12.5” for “to 25”, “mg/kg, ip” for “mg/kg, po”; type: functional, organism-based; method in brief: as §5
Rattus norvegicus [12] = test: as §4, with “at 6.25” for “at 3.125”, “to 12.5” for “to 25”, “mg/kg, ip” for “mg/kg, po”; type: functional, organism-based; method in brief: as §5
Rattus norvegicus [13] = test: as §4, with “hepatocellular edema” for “liver necrosis”, “6.25” for “3.125”; type: functional, organism-based; method in brief: as §5
[14] = Terminal half life in Sprague-Dawley rat assessed as JBP485 level at 100 mg/kg, po by LC-MS/MS analysis; type: ADME, organism-based; settings: in vivo
Method in brief: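 Male SD rats (200–250 g) fasted 12 h, given JBP485 or prodrug (calculated as JBP485) orally at 12 or 100 mg/kg. Jugular blood sampled 0.083–10 h, plasma JBP485 by UPLC-MS/MS; n=6.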

[15] = Terminal half-life in Sprague-Dawley rat at 12 mg/kg, po by UPLC-MS/MS analysis; type: ADME, organism-based; settings: in vivo, read-out: beta t1/2 (converted); method in brief: as §2
[16] = AUC (0 to t) in Sprague-Dawley rat at 12 mg/kg, po by UPLC-MS/MS analysis; type: ADME, organism-based; settings: in vivo; method in brief: as §3
[17] = Cmax in Beagle dog at 12 mg/kg, po by UPLC-MS/MS analysis; type: ADME, organism-based, Canis lupus familiaris; design: dose 12 mg/kg, route oral; settings: in vivo; method in brief: as §6
Rattus norvegicus [18] = test: as §4, with “serum alanine aminotransferase level” for “liver necrosis”, “6.25” for “3.125”, “challenge” for “challenge by H and E staining-based assay”; type: functional, organism-based
Method in brief: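 ANIT (50 mg/kg ip, olive oil) cholestatic liver injury in male SD rats, 6 per group. Oral or ip dosing (UDCA 100 mg/kg po in CMC-Na) at 30 min before and 8, 22, 32 and 46 h after ANIT. Serum collected at 48 h from the abdominal aorta; ALT and AST activities measured with kits.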

Tmax [1]	beta t1/2 [2]	AUCt [3]	Ratio [4]	beta t1/2 [5]	Ratio [6]	AUCt [8]	Cmax [9]	Cmax [10]	beta t1/2 [14]	half-life [15]	AUCt [16]	Cmax [17]	SMILES	Activity (Rattus norvegicus [7])	Activity (Rattus norvegicus [11])	Activity (Rattus norvegicus [12])	Activity (Rattus norvegicus [13])	Activity (Rattus norvegicus [18])
0.58 h	2.11 h	194.47 nM/ml.hr	3 to 35	1.68 h	3 to 35	233.25 nM/ml.hr	85.9 nM/ml						CC(C)[C@H](N)C(=O)OC[C@@H]1NC(=O)[C@@H]2C[C@@H](O)CN2C1=O	Active				
								27.8 µM	1.5 h	2.12 h	81.4 nM/ml.hr	26.65 nM/ml	O=C1N[C@@H](CO)C(=O)N2C[C@H](O)C[C@@H]12		Active	Active	Active	Active
